Measured values gathered from unrelated publications.
Compare with care: the assays were run in different laboratories.
Target: Bone morphogenetic protein receptor type-2 (BMPR2, Homo sapiens, UniProt Q13873)
Residues used in one study (Q13873 27-1038): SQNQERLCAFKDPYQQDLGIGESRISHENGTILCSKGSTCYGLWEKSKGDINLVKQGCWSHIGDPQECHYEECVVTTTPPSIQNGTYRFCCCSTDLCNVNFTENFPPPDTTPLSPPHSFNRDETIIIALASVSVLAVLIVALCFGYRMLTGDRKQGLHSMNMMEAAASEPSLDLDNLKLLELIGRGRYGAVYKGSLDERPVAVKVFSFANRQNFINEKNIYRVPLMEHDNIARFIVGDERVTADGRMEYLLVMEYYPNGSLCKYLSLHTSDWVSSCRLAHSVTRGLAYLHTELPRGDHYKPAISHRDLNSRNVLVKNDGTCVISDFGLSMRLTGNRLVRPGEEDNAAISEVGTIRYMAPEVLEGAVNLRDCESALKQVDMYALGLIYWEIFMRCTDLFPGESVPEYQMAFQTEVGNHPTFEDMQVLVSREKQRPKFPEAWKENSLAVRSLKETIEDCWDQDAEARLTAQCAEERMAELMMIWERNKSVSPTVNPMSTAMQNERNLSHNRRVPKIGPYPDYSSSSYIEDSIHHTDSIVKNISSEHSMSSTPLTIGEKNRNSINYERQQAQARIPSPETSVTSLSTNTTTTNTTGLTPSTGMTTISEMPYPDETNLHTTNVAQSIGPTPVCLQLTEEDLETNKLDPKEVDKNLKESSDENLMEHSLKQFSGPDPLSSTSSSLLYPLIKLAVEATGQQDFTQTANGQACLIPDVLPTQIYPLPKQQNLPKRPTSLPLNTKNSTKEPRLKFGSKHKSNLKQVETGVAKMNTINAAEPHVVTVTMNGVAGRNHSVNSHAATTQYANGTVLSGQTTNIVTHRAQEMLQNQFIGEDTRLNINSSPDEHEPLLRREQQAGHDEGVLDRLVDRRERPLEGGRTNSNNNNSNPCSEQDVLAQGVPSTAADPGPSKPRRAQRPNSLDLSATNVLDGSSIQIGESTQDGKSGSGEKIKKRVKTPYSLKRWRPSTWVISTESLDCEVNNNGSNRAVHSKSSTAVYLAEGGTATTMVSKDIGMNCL

Compound	test	conditions	measurement	value
C1=C/COCc2cc(ccc2OCCN2CCCC2)Nc2nccc(n2)-c2cccc(c2)COC/1	binding	0.1 µM	remaining binding	80%
COc1ccc2oc(-c3ccc4nc(N)oc4c3)c/c(=N\c3ccccc3NC(=O)CCN)c2c1	binding	1 µM	remaining binding	104%
N#Cc1ccc(NC(=O)Nc2ccccc2)cc1	cell-free assay, competition with immobilised ligand	25 µM	remaining binding	95%
CC#CC(=O)N1CCC[C@H]1c1nc(-c2ccc(C(=O)Nc3ccccn3)cc2)c2c(N)nccn12	enzyme activity, inhibitor	1 µM	inhibition	0%
Cc1ccc(NC(=O)c2ccnc(C(F)(F)F)c2)cc1-c1cc(OCCO)nc(N2CCOCC2)c1	binding	1 µM	remaining binding	100%
CCCCC(=O)Nc1ccc(-c2ccc3ncn(CCC)c(=O)c3c2)cn1	binding, competition with immobilised ligand	0.5 µM	remaining binding	100%
C=CC(=O)N1CCC[C@@H](n2nc(-c3ccc(Oc4ccccc4)cc3)c3c(N)ncnc32)C1	enzyme activity, inhibitor	1 µM	inhibition	19%
C[C@H]1CC[C@H](n2c3cnccc3c3cnc(Nc4ccc5c(n4)CCN(C(=O)CO)C5)nc32)CC1	binding	1 µM	remaining binding	100%
